{"source": "ChEMBL document CHEMBL1152612", "about": "“Ursolic acid derivatives induce cell cycle arrest and apoptosis in NTUB1 cells associated with reactive oxygen species” (Bioorg Med Chem, 2009)", "key": {"[1]": {"assay": "Cytotoxicity against human NTUB1 cells assessed as cell viability at >30 uM after 72 hrs by MTT assay", "format": "functional", "procedure,_shortened": "(§1)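 Cells grown in RPMI 1640 with 10% FBS, penicillin/streptomycin and 2 mM L-glutamine at 37 °C under 5% CO₂. Seeded 1800 cells/well, left overnight, then given graded compound concentrations for 72 h; compounds diluted from DMSO, 0.1% DMSO in medium and in controls. MTT 2 mg/mL in PBS for 3 h, formazan dissolved in DMSO, absorbance 540 nm. Viability given as % of control; IC50 by median-effect analysis, mean ± SD.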"}, "[2]": {"assay": "Cytotoxicity against human NTUB1 cells after 72 hrs by MTT assay", "format": "functional, cell-based", "details": "NTUB1, 72 h", "procedure,_shortened": "as §1"}, "[3]": {"assay": "Induction of apoptosis in human NTUB1 cells assessed as accumulation at subG1 phase at 20 uM after 48 hrs using propidium iodide staining by flow cytometry", "format": "functional", "procedure,_shortened": "(§2)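 NTUB1 cells plated at 8 × 10⁵ per 10 cm dish and exposed to compound for 24 or 48 h; untreated controls got medium alone. Cells trypsinized, PBS-washed and fixed overnight in ice-cold MeOH at −20 °C, then stained with 50 µg/mL propidium iodide plus RNase A. DNA content was read by flow cytometry, with apoptosis taken as sub-G1 accumulation. Three independent experiments.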"}, "NTUB1 [4]": {"system": "NTUB1", "assay": "Increase in intracellular reactive oxygen species level in human NTUB1 cells at 50 uM after 24 hrs in presence of 1 mM N-acetyl-cysteine by DCFH-DA staining", "format": "functional, cell-based", "procedure,_shortened": "(§3)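 NTUB1 cells treated for 24 or 48 h, with or without 1 mM N-acetylcysteine. DCFH-DA (10 µM) added 30 min before harvest; cells then trypsinized, PBS-washed, and DCF green fluorescence read at once by flow cytometry through a 525 nm band-pass filter. Three independent experiments.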"}, "NTUB1 [5]": {"system": "NTUB1", "assay": "Increase in intracellular reactive oxygen species level in human NTUB1 cells at 20 uM after 48 hrs in presence of 1 mM N-acetyl-cysteine by DCFH-DA staining", "format": "functional, cell-based", "procedure,_shortened": "as §3"}, "NTUB1 [6]": {"system": "NTUB1", "assay": "Increase in intracellular reactive oxygen species level in human NTUB1 cells at 20 uM after 24 hrs by DCFH-DA staining", "format": "functional, cell-based", "procedure,_shortened": "as §3"}, "NTUB1 [7]": {"system": "NTUB1", "assay": "Increase in intracellular reactive oxygen species level in human NTUB1 cells at 20 uM after 24 hrs in presence of 1 mM N-acetyl-cysteine by DCFH-DA staining", "format": "functional, cell-based", "procedure,_shortened": "as §3"}, "A549": {"system": "A549", "assay": "Cytotoxicity against human A549 cells at 50 uM after 72 hrs by MTT assay", "format": "functional, cell-based", "procedure,_shortened": "as §1"}, "NTUB1 [8]": {"system": "NTUB1", "assay": "Increase in intracellular reactive oxygen species level in human NTUB1 cells at 50 uM after 48 hrs by DCFH-DA staining", "format": "functional, cell-based", "procedure,_shortened": "as §3"}, "PC-3": {"system": "PC-3", "assay": "Cytotoxicity against human PC3 cells at 50 uM after 72 hrs by MTT assay", "format": "functional, cell-based", "procedure,_shortened": "as §1"}, "[9]": {"assay": "Cell cycle arrest in human NTUB1 cells assessed as accumulation at S phase at 20 uM after 24 hrs using propidium iodide staining by flow cytometry", "format": "functional, cell-based", "procedure,_shortened": "as §2"}, "[10]": {"assay": "Cell cycle arrest in human NTUB1 cells assessed as accumulation at G1 phase at 20 uM after 48 hrs using propidium iodide staining by flow cytometry", "format": "functional, cell-based", "procedure,_shortened": "as §2"}, "NTUB1 [11]": {"system": "NTUB1", "assay": "Increase in intracellular reactive oxygen species level in human NTUB1 cells at 50 uM after 24 hrs by DCFH-DA staining", "format": "functional, cell-based", "procedure,_shortened": "as §3"}, "[12]": {"assay": "Cell cycle arrest in human NTUB1 cells assessed as accumulation at S phase at 50 uM after 24 hrs using propidium iodide staining by flow cytometry", "format": "functional, cell-based", "procedure,_shortened": "as §2"}, "[13]": {"assay": "Cell cycle arrest in human NTUB1 cells assessed as accumulation at G2/M phase at 20 uM after 48 hrs using propidium iodide staining by flow cytometry", "format": "functional, cell-based", "procedure,_shortened": "as §2"}, "[14]": {"assay": "Cell cycle arrest in human NTUB1 cells assessed as accumulation at G2/M phase at 20 uM after 24 hrs using propidium iodide staining by flow cytometry", "format": "functional, cell-based", "procedure,_shortened": "as §2"}, "[15]": {"assay": "Cell cycle arrest in human NTUB1 cells assessed as accumulation at S phase at 20 uM after 48 hrs using propidium iodide staining by flow cytometry", "format": "functional, cell-based", "procedure,_shortened": "as §2"}, "[16]": {"assay": "Cell cycle arrest in human NTUB1 cells assessed as accumulation at S phase at 50 uM after 48 hrs using propidium iodide staining by flow cytometry", "format": "functional, cell-based", "procedure,_shortened": "as §2"}, "[17]": {"assay": "Cell cycle arrest in human NTUB1 cells assessed as accumulation at G1 phase at 50 uM after 24 hrs using propidium iodide staining by flow cytometry", "format": "functional, cell-based", "procedure,_shortened": "as §2"}, "[18]": {"assay": "Cell cycle arrest in human NTUB1 cells assessed as accumulation at G2/M phase at 50 uM after 48 hrs using propidium iodide staining by flow cytometry", "format": "functional, cell-based", "procedure,_shortened": "as §2"}, "[19]": {"assay": "Induction of apoptosis in human NTUB1 cells assessed as accumulation at subG1 phase at 20 uM after 24 hrs using propidium iodide staining by flow cytometry", "format": "functional", "procedure,_shortened": "as §2"}, "[20]": {"assay": "Induction of apoptosis in human NTUB1 cells assessed as accumulation at subG1 phase at 50 uM after 24 hrs using propidium iodide staining by flow cytometry", "format": "functional", "procedure,_shortened": "as §2"}, "NTUB1 [21]": {"system": "NTUB1", "assay": "Increase in intracellular reactive oxygen species level in human NTUB1 cells at 20 uM after 48 hrs by DCFH-DA staining", "format": "functional, cell-based", "procedure,_shortened": "as §3"}, "[22]": {"assay": "Cell cycle arrest in human NTUB1 cells assessed as accumulation at G1 phase at 20 uM after 24 hrs using propidium iodide staining by flow cytometry", "format": "functional, cell-based", "procedure,_shortened": "as §2"}, "[23]": {"assay": "Induction of apoptosis in human NTUB1 cells assessed as accumulation at subG1 phase at 50 uM after 48 hrs using propidium iodide staining by flow cytometry", "format": "functional", "procedure,_shortened": "as §2"}, "[24]": {"assay": "Cell cycle arrest in human NTUB1 cells assessed as accumulation at G2/M phase at 50 uM after 24 hrs using propidium iodide staining by flow cytometry", "format": "functional, cell-based", "procedure,_shortened": "as §2"}, "NTUB1 [25]": {"system": "NTUB1", "assay": "Increase in intracellular reactive oxygen species level in human NTUB1 cells at 50 uM after 48 hrs in presence of 1 mM N-acetyl-cysteine by DCFH-DA staining", "format": "functional, cell-based", "procedure,_shortened": "as §3"}, "Tubulin (Homo sapiens)": {"biological_target": "Tubulin (Homo sapiens) (UniProt P68371+Q9H4B7+P0DPH7+P68366+Q13509+Q71U36+P04350+Q3ZCM7+P07437+P68363+Q9BQE3+Q6PEY2+Q13885+Q9BVA1+Q9BUF5)", "assay": "Inhibition of tubulin polymerization in human NTUB1 cells assessed as blockade of microtubule assembly at 50 uM by indirect immunofluorescence staining", "format": "cell-based", "procedure,_shortened": "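NTUB1 cells on coverslips were treated for 24 h, then fixed in 2% formaldehyde/PBS for 20 min and in cold methanol (−20 °C) for 3 min. Stained with anti-α-tubulin monoclonal antibody for 3 h at room temperature, then rhodamine-conjugated secondary antibody for 1 h in the dark. Mounted in 80% glycerol/PBS and examined by fluorescence microscopy.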"}, "[26]": {"assay": "Cell cycle arrest in human NTUB1 cells assessed as accumulation at G1 phase at 50 uM after 48 hrs using propidium iodide staining by flow cytometry", "format": "functional, cell-based", "procedure,_shortened": "as §2"}}, "note": "Activity calls are given as the source filed them. No cut-off for these calls is given here.", "data": [{"compound": "CCC(=O)O[C@H]1CC[C@]2(C)[C@H]3CC=C4[C@@H]5[C@@H](C)[C@H](C)CC[C@]5(C(=O)O)CC[C@@]4(C)[C@]3(C)CC[C@H]2C1(C)C", "values": [{"measurement": "Activity", "setting": "[1]", "value": 72.53, "unit": "%"}, {"measurement": "IC50", "setting": "[2]", "value": "> 30", "unit": "µM"}]}, {"compound": "C[C@H]1[C@H](C)CC[C@]2(C(=O)O)CC[C@]3(C)C(=CC[C@@H]4[C@@]5(C)CCC(=O)OC(C)(C)[C@@H]5CC[C@]43C)[C@H]12", "values": [{"measurement": "Activity", "setting": "[1]", "value": 63.91, "unit": "%"}, {"measurement": "IC50", "setting": "[2]", "value": "> 30", "unit": "µM"}]}, {"compound": "C=C(C)[C@@H]1CC[C@]2(C)[C@H](CC=C3[C@@H]4[C@@H](C)[C@H](C)CC[C@]4(C(=O)O)CC[C@]32C)[C@@]1(C)CCC(=O)O", "values": [{"measurement": "Activity", "setting": "[3]", "value": 5.12, "unit": "%"}, {"measurement": "Activity", "setting": "NTUB1 [4]", "value": "inactive"}, {"measurement": "Activity", "setting": "NTUB1 [5]", "value": "Active"}, {"measurement": "Activity", "setting": "NTUB1 [6]", "value": "Active"}, {"measurement": "Activity", "setting": "NTUB1 [7]", "value": "inactive"}, {"measurement": "Activity", "setting": "A549", "value": "Active"}, {"measurement": "Activity", "setting": "NTUB1 [8]", "value": "Active"}, {"measurement": "Activity", "setting": "PC-3", "value": "Active"}, {"measurement": "Activity", "setting": "[9]", "value": 23.7, "unit": "%"}, {"measurement": "Activity", "setting": "[10]", "value": 52.2, "unit": "%"}, {"measurement": "Activity", "setting": "NTUB1 [11]", "value": "Active"}, {"measurement": "Activity", "setting": "[12]", "value": 6.9, "unit": "%"}, {"measurement": "Activity", "setting": "[13]", "value": 16.6, "unit": "%"}, {"measurement": "Activity", "setting": "[14]", "value": 10.9, "unit": "%"}, {"measurement": "Activity", "setting": "[15]", "value": 20.6, "unit": "%"}, {"measurement": "Activity", "setting": "[16]", "value": 3.05, "unit": "%"}, {"measurement": "Activity", "setting": "[17]", "value": 52.2, "unit": "%"}, {"measurement": "Activity", "setting": "[18]", "value": 11.1, "unit": "%"}, {"measurement": "Activity", "setting": "[19]", "value": 21.68, "unit": "%"}, {"measurement": "Activity", "setting": "[20]", "value": 25.75, "unit": "%"}, {"measurement": "Activity", "setting": "NTUB1 [21]", "value": "Active"}, {"measurement": "Activity", "setting": "[22]", "value": 41.3, "unit": "%"}, {"measurement": "Activity", "setting": "[23]", "value": 14, "unit": "%"}, {"measurement": "Activity", "setting": "[24]", "value": 13.1, "unit": "%"}, {"measurement": "IC50", "setting": "[2]", "value": 25.5, "unit": "µM"}, {"measurement": "Activity", "setting": "NTUB1 [25]", "value": "Active"}, {"measurement": "Activity", "setting": "Tubulin (Homo sapiens)", "value": "Active"}, {"measurement": "Activity", "setting": "[26]", "value": 66.4, "unit": "%"}]}]}
